# High-throughput results as filed in PubChem.
# Compounds with a hit are over-represented: about 4.3% of the library has one in this group of screens.
# FLuc act counter = affects firefly luciferase, flagging false hits in luciferase stimulation screens; ATPlite luciferase biochemical, luminescence, 10 min; 0 = ATP-free wells, 1 = DMSO control; activation factor at 10 µM; 200,000 tested, under 10 active;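 active = luciferase activation factor, scaled between plate controls, of at least 2 with compound at 10 µM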
# Target sequence (P08659 whole entry, looked up): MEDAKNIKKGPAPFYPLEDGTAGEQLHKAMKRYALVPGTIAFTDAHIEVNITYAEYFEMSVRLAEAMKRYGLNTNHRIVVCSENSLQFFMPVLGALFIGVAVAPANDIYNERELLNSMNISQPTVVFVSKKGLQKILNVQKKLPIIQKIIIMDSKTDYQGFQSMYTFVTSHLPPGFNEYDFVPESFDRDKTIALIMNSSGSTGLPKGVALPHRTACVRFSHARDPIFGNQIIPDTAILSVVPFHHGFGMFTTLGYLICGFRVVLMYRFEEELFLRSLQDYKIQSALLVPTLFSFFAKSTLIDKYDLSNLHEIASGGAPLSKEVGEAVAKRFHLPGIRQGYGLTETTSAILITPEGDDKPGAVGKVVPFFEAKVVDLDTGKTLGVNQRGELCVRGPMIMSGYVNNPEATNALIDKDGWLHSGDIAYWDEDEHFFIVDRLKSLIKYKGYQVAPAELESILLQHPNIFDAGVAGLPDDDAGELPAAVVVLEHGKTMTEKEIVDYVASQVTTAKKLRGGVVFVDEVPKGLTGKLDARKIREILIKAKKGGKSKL
#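 Assay system: Luciferase/luciferin detection reagent, cell-free biochemical luciferase assay / Also added: ATP substrate / Schedule: 10 min at ambient temperature / Measured by: luminescence measurement of luciferase light output / Benchmarks: low control with PBS replacing ATP, high control enzyme plus ATP without compound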
# FLuc inhib CS = inhibits firefly luciferase, flagging false hits in luciferase inhibition screens | P08659 | ATPLite firefly luciferase biochemical luminescence, 10 min | inhibition, % at 10 µM | 200,000 compounds, 1.5% hits | AID 1006;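 active = inhibition above about 50% when tested at 10 µM, limit read from the data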
# APP 5'UTR act = activates APP 5'UTR luciferase reporter; SH-SY5Y APP 5'UTR luciferase reporter, luminescence; zero percent = DMSO vehicle wells; activation, % at 2 µM; 190,000 compounds, 1% hits;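 active = activation above a set limit, based on mean plus 3 SD of controls, cut at about 140% in these data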
# STAT1 activator = activators of IFN-gamma induced STAT1 signaling | NIH 3T3 STAT1-luciferase reporter, luminescence; 100% = IFN-gamma alone, no compound | activation (% of control), % at 5.5 µM | 200,000 compounds, 2.6% hits | AID 932;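 active = activation above the screen-wide mean activation plus 3 SD, cut at about 130% in these data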;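 also: raw ratio to IFN-gamma control signal so 100% means no change and 0% no light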
# NF-kB expr up = compounds increasing NF-kB expression in human neuronal cells; NF-kB reporter expression; stronger effect = higher value; fold change at 12.5 µM; 190,000 compounds, 1.6% hits; AID 1239; in the data active = fold change above about 3.3
# sdo1 growth = sdo1-depleted yeast growth rescue. S. cerevisiae sdo1-depleted JHY4D growth rescue, OD600 30 h; stronger effect = higher value; pdr5 snq2 efflux-pump mutant strain. z-score at 10 µM. 140,000 compounds, 0.21% hits. AID 817;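 active = z-score above 3 at both the 24 hr and the 30 hr optical density reads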;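 also: z-score against mean and SD of all compound wells on the same plate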
# STAT1 act conf = STAT1 activation, confirmation assay; AID 1262; shares compounds with STAT1 activator; NIH 3T3 STAT1-luciferase reporter, IFN-gamma potentiation, luminescence; 100% = IFN-gamma EC80 alone, no compound; 1,200 compounds, 97% hits; activation (% of control), % at 5.7 µM;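 active = activation above a set limit carried over from the earlier primary STAT1 screen, cut at about 140% in these data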;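 also: simple ratio to median IFN-gamma plus DMSO wells so 0% means no light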
# NFkB act STAT1ct = activates NF-kappaB, counter-screen to STAT1 activators; shares compounds with STAT1 activator; HEK293T NF-kB luciferase reporter, TNF-alpha stimulated, luminescence; 100% = TNF-alpha with vehicle only; activation (% of control), % at 5.7 µM; 1,200 compounds, 43% hits; AID 1306;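 active = activation above the mean of solvent-only control wells plus 3 SD, set per campaign, cut at about 130% in these data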;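 also: TNF-alpha given at a submaximal dose yielding about 80% of full reporter signal; values are well signal over median control so 100% means no change and 0% no light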
# STAT3 act 2 = activates human STAT3, counter-screen to STAT1 activators; activation (% of control), % at 5.7 µM; 1,200 compounds, 46% hits; U3A cells STAT3-luciferase reporter, IL-6, luminescence; cells lack STAT1; 100 = IL-6 alone, no compound effect; shares compounds with STAT1 activator; AID 1316;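 active = activation above the solvent-only control well mean plus 3 SD, set per plate batch, cut at about 110% in these data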;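 also: 0% = no luminescence and 100% = median IL-6 plus DMSO wells; higher means more STAT3 reporter activation so hits are non-selective activators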
# * hit, by the source's call; / = not tested or not shown.
SMILES,FLuc act counter,FLuc inhib CS,APP 5'UTR act,STAT1 activator,NF-kB expr up,sdo1 growth,STAT1 act conf,NFkB act STAT1ct,STAT3 act 2
CC(C)OCCCNC(=S)Nc1ccc(S(N)(=O)=O)cc1,1,1,5,108,1.1,0.24,/,/,/
Cc1ccc(Nc2nc(C(=O)N3CCC(C(=O)N4CCN(C)CC4)CC3)cs2)cc1,1.1,-9,-1,104,1,-0.2,/,/,/
Cc1cc(/C=C2/C(=O)N(C)C(=S)N2C)ccc1N1CCCC1,0.8,16,118,175*,3.2,/,168*,135*,146*
CCOC(=O)N/N=C/c1cc(C)n(-c2ccccc2)c1C,0.6,38,13,110,1.4,-0.61,/,/,/
Nc1ccc2oc(CCc3ccccc3)nc2c1,0.9,9,118,161*,2.6,-0.47,177*,143*,116*
O=C(NC1=NCCS1)c1cc(-c2ccc(F)cc2)nc2ccccc12,0.9,13,-11,104,0.99,-1.2,/,/,/
CCCC(=O)Nc1ccc(C(=O)Nc2cccc(OC)c2)cc1,0.9,8,35,106,1.4,1.2,/,/,/
COc1ccc(Cn2c(C3CC3)nc3ccc(NC(=O)c4ccco4)cc3c2=O)cc1,1.1,-7,102,152*,1.3,-0.9,183*,133,140*
O=c1[nH]c(-c2ccccn2)nc2sc(-c3ccccc3)cc12,0.6,38,-27,298*,1.6,/,473*,225*,119*
O=C(CN1C(=O)c2ccccc2C1=O)c1ccccc1,1,1,16,109,1.3,0.39,/,/,/
c1ccc(N2CCN(c3nc4cc5c(cc4s3)OCCO5)CC2)cc1,0.8,16,49,158*,2.1,-0.86,190*,125,85
COC(=O)C(C)(C)ONC(=O)Nc1ccccc1[N+](=O)[O-],1.1,-8,5,102,1.1,/,/,/,/
O=C(Nc1ccc2c(c1)OCCO2)c1ccc(Cl)c([N+](=O)[O-])c1,0.9,12,33,104,2.7,-0.43,/,/,/
O=C(NC12CC3CC(CC(C3)C1)C2)c1ccc(COc2ccc(Cl)cc2[N+](=O)[O-])o1,1.1,-6,4,111,0.8,-1.8,/,/,/
Cc1ccc(NC(=O)/C=C\C(=O)NCC(=O)O)cc1C,1,-3,-1,96,1,1.2,/,/,/
C=CCOc1c(OC)cc(/C=N/Nc2cccc(C(=O)O)c2)c(Br)c1Br,1,-4,-20,113,1.6,-2.2,/,/,/
CN1C(=O)CC(C(=O)O)SC1=Nc1cc(Cl)cc(Cl)c1 (configuration not stated),1,-2,18,98,1.1,0.71,/,/,/
Cc1nc(NC(=O)c2cccs2)ccc1Br,0.8,22,133,161*,6.3*,/,201*,131,123*
O=C(/C=C/Nc1cccc(F)c1)c1ccco1,0.2,76*,102,154*,3.9*,-0.04,192*,125,116*
Cc1cc(C)c(C(=O)Cn2nc(C)c([N+](=O)[O-])c2C)cc1C,1.1,-9,-3,104,1.2,/,/,/,/
Cc1ccc(/C=C/C(=O)N2CCC(Cc3ccccc3)CC2)cc1,1,2,26,93,1,-0.8,/,/,/
NS(=O)(=O)c1ccc(N/C=C\C(=O)c2ccc(F)cc2)cc1,0.9,12,126,156*,3.2,/,188*,128,115*
CNC(=S)NNC(=O)Cc1ccc(OC)c(OC)c1,1.1,-10,5,102,1.1,0.54,/,/,/
Cc1ccccc1NC(=O)c1csc2c1CCCC2,0.8,18,25,117,1.7,-1.1,/,/,/
CCCC(=O)Nc1cccc(-c2nc3cc(C)c(C)cc3o2)c1,0.6,40,135,177*,3,-2.3,201*,128,107
SMILES,FLuc act counter,FLuc inhib CS,APP 5'UTR act,STAT1 activator,NF-kB expr up,sdo1 growth,STAT1 act conf,NFkB act STAT1ct,STAT3 act 2
Cc1occc1C(=O)Nc1ccc2ccccc2c1,0.8,21,164*,156*,9.3*,-1.5,207*,125,152*
CC(=Nc1ccc(C)cc1)c1sc2ccccc2c1O,0.1,85*,197*,154*,4.8*,-0.34,248*,104,88
CN(C)c1nc(N)nc(CSc2nc3cc(Cl)ccc3o2)n1,1,-2,11,152*,2,-1.1,142*,122,90
CCn1c(=N)c(C(=O)NC)cc2c(=O)n3cccc(C)c3nc21,1.1,-9,6,/,/,/,/,/,/
O=C(NCCc1nnc2ccc(NCc3ccc(Cl)cc3)nn12)c1ccccc1,1.1,-6,-3,99,0.85,/,/,/,/
Cc1ccccc1C(=O)O/N=C1\CCS(=O)(=O)c2sccc21,0.8,16,0,220*,5.8*,-0.14,225*,146*,111*
Cc1cc(C(=O)CN2C(=O)c3ccccc3C2=O)c(C)n1Cc1cccs1,0.4,62*,94,161*,0.94,-0.71,193*,107,110
COc1ccc(S(=O)(=O)NC(CC(=O)NCCc2ccc(OC)c(OC)c2)C(C)C)cc1 (configuration not stated),1.1,-8,4,97,1.3,/,/,/,/
COc1ccc(/C=C/c2nc3ccccc3n2Cc2ccccc2OC)cc1,0.1,88*,179*,154*,5.6*,-1.2,166*,122,113*
Cc1sc(N2C(=O)C3C4C=CC(C4)C3C2=O)c(C#N)c1C (configuration not stated),1,0,1,100,1,-1.4,/,/,/
CC(=O)OCC(=O)Nc1ccc(N=Nc2ccccc2)cc1,0.9,9,110,162*,4.9*,-0.48,190*,135*,114*
COc1ccc(C(=O)NCCSc2ccccc2)cc1,0.5,48,128,157*,5.7*,0.31,193*,96,112*
COc1cccc(Nc2nc(-c3cccc(N4C(=O)c5ccccc5C4=O)c3)cs2)c1,0.9,9,19,100,1.6,-1.9,/,/,/
C/C(=N\NC(=O)c1ccco1)c1ccc(NC(=O)c2cccs2)cc1,1,3,58,154*,1.1,2,111,119,98
Cc1ccc2nc(-c3cccc(NC(=O)c4ccc5c(c4)OCCO5)c3)oc2c1,0.8,24,31,116,1.4,-2.4,/,/,/
NCCCC[C@H](N)c1nnc([C@H](CCC(=O)O)NC(=O)C2CCNCC2)o1,1.1,-7,8,100,1,/,/,/,/
